Measured values reported in ChEMBL document CHEMBL1141516, “2-Aminotetralones: novel inhibitors of MurA and MurZ” (Bioorg Med Chem Lett, 2008).
In brackets after ≈: the same amount, converted by molar mass. Activity calls are given as the source filed them. The calls are words filed in the database; no cut-off is given here.

Legend:
[1] = Inhibition of chymotrypsin
[2] = tested on: UDP-N-acetylglucosamine 1-carboxyvinyltransferase (Escherichia coli K-12), P0A749 [C115D]; experiment: Inhibition of Escherichia coli MurA C115D mutant
Procedure, shortened: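 Purified E. coli MurA C115D mutant protein was tested with inhibitor at up to 120 µM.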

[3] = Inhibition of MDH
[4] = Inhibition of Escherichia coli MurA
Procedure, shortened: (§1)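 Poly(His)-tagged MurA from E. coli BL21 Star (DE3) (0.1 mM IPTG, 18 °C, 24 h), purified by Co2+ affinity and gel filtration. At 25 °C, a 2-fold inhibitor series went to 33.3 µg/mL enzyme preincubated 10 min in 50 mM Tris-HCl pH 7.8 with UDP-GlcNAc. PEP started a 30 min reaction. Phosphate was read by malachite green-molybdate at A660 against standards. Means of four experiments ± SD.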

[5] = Antibacterial activity against Escherichia coli JM109; type: functional
[6] = Antibacterial activity against Staphylococcus aureus SH1000; type: functional
[7] = Inhibition of Staphylococcus aureus MurZ
Procedure, shortened: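 Poly(His)-tagged MurZ was expressed in E. coli BL21 Star (DE3) by autoinduction and purified by Co2+ affinity and gel filtration. At 25 °C, a 2-fold inhibitor series was added to enzyme preincubated 10 min in 50 mM Tris-HCl pH 7.8 with UDP-GlcNAc. PEP started a 30 min reaction. Released phosphate was read by malachite green-molybdate at A660 against phosphate standards. Means of three experiments ± SD.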

[8] = Inhibition of Staphylococcus aureus MurA; procedure, shortened: as §1

Chain of UDP-N-acetylglucosamine 1-carboxyvinyltransferase (Escherichia coli K-12), P0A749 [C115D] (P0A749 whole entry C115D): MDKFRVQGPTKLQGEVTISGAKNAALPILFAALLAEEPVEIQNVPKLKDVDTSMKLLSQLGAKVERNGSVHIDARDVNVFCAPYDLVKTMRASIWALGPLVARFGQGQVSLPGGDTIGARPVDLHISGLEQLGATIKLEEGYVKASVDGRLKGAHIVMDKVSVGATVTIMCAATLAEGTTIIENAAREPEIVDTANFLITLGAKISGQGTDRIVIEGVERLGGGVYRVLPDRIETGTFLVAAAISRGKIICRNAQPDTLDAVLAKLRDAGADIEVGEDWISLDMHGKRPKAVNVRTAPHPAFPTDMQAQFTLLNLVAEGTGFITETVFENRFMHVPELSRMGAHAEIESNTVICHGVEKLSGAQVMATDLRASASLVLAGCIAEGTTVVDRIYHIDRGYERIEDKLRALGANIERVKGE

## COc1cc2c(cc1OC)C(=O)C(N1CCN(CCO)CC1)CC2.Cl.Cl (stereo not given)
[1]
  Activity: inactive
[2]
  Activity: inactive
[3]
  Activity: inactive
[4]
  IC50: 3.13 µM
[5]
  MIC: 256 µg/mL
[6]
  MIC: 128 µg/mL
[7]
  IC50: 18.8 µM
[8]
  IC50: 17.4 µM

## Cl.Cl.OCCN1CCN(C2CCc3ccccc3C2)CC1 (stereo not given)
[4]
  IC50: > 120 µM
[5]
  MIC: > 256 µg/mL
[6]
  MIC: > 256 µg/mL
[7]
  IC50: > 120 µM
[8]
  IC50: > 120 µM

## COc1cc2c(cc1OC)C(=O)C(N1CCN(Cc3ccccc3)CC1)CC2 (stereo not given)
[1]
  Activity: inactive
[3]
  Activity: inactive
[4]
  IC50: 22.6 µM
[5]
  MIC: > 256 µg/mL
[6]
  MIC: 64 µg/mL (≈ 168 µM)
[7]
  IC50: 28.9 µM
[8]
  IC50: 29 µM

## Cl.Cl.OCCN1CCN([C@@H]2CCc3ccccc3[C@H]2O)CC1
[4]
  IC50: > 120 µM
[5]
  MIC: > 256 µg/mL
[6]
  MIC: > 256 µg/mL
[7]
  IC50: > 120 µM
[8]
  IC50: > 120 µM

## CN1CCN(C2CCc3ccccc3C2=O)CC1.Cl.Cl (stereo not given)
[1]
  Activity: inactive
[2]
  Activity: inactive
[3]
  Activity: inactive
[4]
  IC50: 8.53 µM
[5]
  MIC: 128 µg/mL
[6]
  MIC: 64 µg/mL
[7]
  IC50: 22.9 µM
[8]
  IC50: 12 µM

## Cl.Cl.O=C1c2ccccc2CCC1N1CCN(CCO)CC1 (stereo not given)
[1]
  Activity: inactive
[3]
  Activity: inactive
[4]
  IC50: 22.5 µM
[5]
  MIC: 128 µg/mL
[6]
  MIC: 8 µg/mL
[7]
  IC50: 16.1 µM
[8]
  IC50: 12.5 µM

## C[C@@H]1O[C@@H]1P(=O)(O)O [FOSFOMYCIN]
[4]
  IC50: 0.46 µM
[5]
  MIC: 8 µg/mL (≈ 57.9 µM)
[6]
  MIC: 16 µg/mL (≈ 116 µM)
[7]
  IC50: 1.37 µM
[8]
  IC50: 1.36 µM

## O=C1c2ccccc2CCC1C1CCCCC1 (stereo not given)
[4]
  IC50: > 120 µM
[5]
  MIC: > 256 µg/mL
[6]
  MIC: > 256 µg/mL
[7]
  IC50: > 120 µM
[8]
  IC50: > 120 µM
